Test results reported in the EternaBench riboswitch data.

System: MS2 coat protein
Assay: apparent Kd, MS2 coat protein; higher = weaker binding; RNA-MaP array; FMN 200 µM where present
Procedure, shortened: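 Stalled E. coli RNA polymerase produced the designs on Illumina sequencing-chip clusters. SNAP-549-labelled MS2 coat protein was added from 0.7 or 1.5 nM, doubling to 3 µM, without and then with constant ligand, in 100 mM Tris-HCl pH 7.5, 80 mM KCl, 4 mM MgCl2, BSA, DTT, yeast tRNA and Tween-20. The apparent Kd is the median of filtered per-cluster fits of green signal normalised to red-channel RNA signal and control-cluster median Fmax.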

[1] = designed as: OFF switch for flavin mononucleotide, no ligand
[2] = ligand present: flavin mononucleotide, designed as: OFF switch for flavin mononucleotide
[3] = designed as: ON switch for flavin mononucleotide, no ligand
[4] = ligand present: flavin mononucleotide, designed as: ON switch for flavin mononucleotide

Sequence	apparent Kd [1] [nM]	apparent Kd [2] [nM]	apparent Kd [3] [nM]	apparent Kd [4] [nM]
CACGGGUCAGGAUAUUGUUAGUUUAGUUGUUUGUAUUAGUUCGAGAAGGGACAUGAGGAUCACCCAUGUGGUCA	285	269		
CACGUCAGGAAACGGAGCGGCCAACAUGAGGAUCACCCAUGUGAGGAUAUGCCUACUAAAAGUAGGCAGAAGGCACAAUUGGCA	36.7	94.9		
CACGUCCACACAGGAUAUGCUGGACUUUGUCCAGCAGAAGGGUGACAACAUGAGGAUCACCCAUGUAGGACGUGUAUAUUUAAU			1040	196
CACGUCCUCACAGGAUAUGCUGGACUUUGUCCAGCAGAAGGGUGAAAACAUGAGGAUCACCCAUGUAGGACGUGUAUAUUUAAU			1020	125
CAGACACAUGAGGAUCACCCAUGUGAGGAUAUGCGUACGUUGUCCGUAGGCGACGUGCGCAGAAGGCGCAUUGG	110	252		
CAGACGUCAGGAUAUCUGAUGUCUAACUUCGGUUAGACAUCAGAGAAGGGACAUGAGGAUCACCCAUGUCUGAA	25.4	23.6		
CAGCAAAGGUAGAAGGCAGUACUGAUACAGUACUGAGGAUAUACAUGAGGAUCACCCAUGUUCUUCAGCUGGAAAUAAAUAAAA	8.98	134		
CAGCACUAUCGAGAGGAUAUGCGGUGAUGGACAUGAGGAUCACCCAUGUUAGCGAUGGCAUCACGGCAGAAGGCUCUGCUGCUGC			15.6	12.8
CAGCCCUGAGGAUAUCCAUCCUUGUACAUGAGGAUCACCCAUGUUUUCCUCUGGGCUUUCGGAGAAGGCAGGUAUC	74.4	68.5		
CAGCGAUAGCUAAAGUAUCUAUCAGAGGAUAUUCAUGAAACAUGAGGAUCACCCAUGUGAAACUGGGAGAAGGCUGAUAGAUAG				5.92
CAGCGAUAGCUGAACAAUCUAUCACAGGAUAUUCAUAAAACAUGAGGAUCACCCAUGUGAAAUUGGGAGAAGGGUGAUAGAUUG			10.8	5.04
CAGCGCUGUCGAGAGGAUAUGCGGUGAUGGACAUGAGGAUCACCCAUGUUAGCGACAGCAUCACGGCAGAAGGCUCUACCGCUGC			31.5	21.7
CAGCUGAAUGUGAGGAUAUGUCUAGCUUCGGCUAGACAGAAGGCACAUGAGGAUCACCCAUGUCUCAACAGCUG	36.7	488		
CAGGUAGACUGAGGAUAUACAAGACUUAGUCUAUCUAGGUCAAAAUCCACAUGAGGAUCACCCAUGUAGAAGGCAGUCUGCCUG	17.6	46.8		
CAGGUAGCUACAGGAUAUACACAGCUCAGUAAACUGAGCAAAACAACUACAUGAGGAUCACCCAUGUAGAAGGGUAGCUGCCUG	17	17.1		
CAGGUAGCUACAGGAUAUACACGUCUGGAUAAACCAGACGAAUACCUUACAUGAGGAUCACCCAUGUAGAAGGGUAGCUGCCUG	16.9	19.8		
CAGGUCUGAGGAUAUCCAUCCUCCUACAUGAGGAUCACCCAUGUUUCCCUCUGGGUUUUCGGAGAAGGCAGUUUUU	749	525		
CAGGUUAGAGGAUAUACGUAGGUACAGAUCUGUGUGUUUCUACAUGAGGAUCACCCAUGUAGAAGGCUAUCCUG	25.6	20		
CAGUACUGAGGAUAUACAUGAGGAUCACCCAUGUGUUCCAGCUAGGAUACUAGCAAAAGUAGAAGGCAGUACUG	24.6	443		
CAGUUCUGAGGAUAUCCACCCUCCUACAUGAGGAUCACCCAUGUUUCCCUCUGGGCUUUCGGAGAAGGCAGUUAUC	52.5	43.6		
CAGUUUUGAGGAUAUCCAUCCUCCUACAUGAGGAUCACCCAUGUUUCCCUCUGGGUUUUCGGAGAAGGCAGUUAUU	326	283		
CAUAAGAUAGGAUAUACAGGCCCGUCUUCAUAUUGAUCCCGACAUGAGGAUCACCCAUGUAGAAGGAUCAUAUG	13.5	13.4		
CAUAUACAGGGAGGAUAUAACAUGAGGAUCACCCAUGUGCAAUGCUCAAUGUUAGAAGGCCCAAUAGAAUCGCAAAAGGCAUCC	89.8	272		
